From PubChem BioAssay
TRPN1 ag: agonists of zebrafish TRPN1 channel | 0.18% of 220,000 active | activation, % at 3 µM | HEK293 zebrafish TRPN1-YFP, Fluo-8 calcium fluorescence; 100% = response to 87 µM carbachol;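 active = activation above its plate's cutoff, the mean activation of test wells on that plate plus 3 SD, cut at about 19% in these data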
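System: zebrafish TRPN1-YFP in HEK293 cells / Dosing: 3 µM single point / Timing: dye loading 1 h at 37 °C, then 30 min room temperature / Signal: Fluo-8 calcium fluorescence, excitation 470-495 nm, emission 515-575 nm / Read-out basis: percent activation from peak over basal fluorescence ratio, control-normalized / Control set: high carbachol 87 µM, low DMSO alone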
CRFR2-BP ag: agonists of human CRF-binding protein/CRF-R2 receptor complex. HEK293 CRF-R2/CRF-BP, calcium dye fluorescence (FLIPR); percent of saturating CRF peptide response. activation, % at 13.2 µM. 0.46% of 350,000 active;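 active = activation of at least 50%, plus an integration ratio under a set limit after plate pattern correction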
TRPML3 agonist: human mucolipin-3 channel agonism; HEK293 TRPML3-YFP, Fluo-8 calcium fluorescence; 100% = the carbachol control signal; AID 1448; 0.29% of 220,000 active; activation, % at 3 µM; Q8TDD5;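 active = activation above its plate's cutoff, the mean activation of the plate's test wells plus 3 SD, cut at about 12% in these data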
Target sequence (Q8TDD5 whole entry, looked up): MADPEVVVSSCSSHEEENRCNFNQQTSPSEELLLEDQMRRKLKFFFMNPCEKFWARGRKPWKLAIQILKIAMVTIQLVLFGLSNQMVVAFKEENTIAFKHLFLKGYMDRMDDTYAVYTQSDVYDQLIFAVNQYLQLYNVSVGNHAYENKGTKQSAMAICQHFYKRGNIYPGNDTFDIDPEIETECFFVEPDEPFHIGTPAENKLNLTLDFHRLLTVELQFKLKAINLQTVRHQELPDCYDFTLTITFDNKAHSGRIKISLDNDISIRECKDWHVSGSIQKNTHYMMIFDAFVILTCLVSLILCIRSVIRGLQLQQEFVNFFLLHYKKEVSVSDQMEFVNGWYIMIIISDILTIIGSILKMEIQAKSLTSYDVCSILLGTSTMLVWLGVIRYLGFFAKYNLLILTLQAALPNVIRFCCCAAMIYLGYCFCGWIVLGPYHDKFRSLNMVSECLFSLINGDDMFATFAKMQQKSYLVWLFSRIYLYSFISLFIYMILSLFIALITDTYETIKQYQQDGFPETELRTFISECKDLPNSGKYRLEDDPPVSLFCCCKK
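Test system: HEK293 cells stably carrying human TRPML3-YFP; Doses: single dose, 3 µM final nominal compound, 0.3% DMSO final; Schedule: dye loading 1 h 37 °C then 30 min ambient, 125 s read; Technique: Fluo-8 calcium fluorescence; Benchmarks: high control carbachol 87 µM, low control DMSO.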
OXTR agonist: activates the human oxytocin receptor. CHO-OTR cells, Fluo-8 calcium fluorescence; normalized: DMSO 0%, oxytocin 100%. activation, % at 3 µM. 0.32% of 320,000 active;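 active = activation above the mean of all tested compounds plus 3 SD, cutoff set per screening run, cut at about 20% in these data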;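 note: peak over basal fluorescence ratio from a 100 s FLIPR kinetic read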
OXTR potentiate: human OXTR potentiation; CHO-OTR cells, Fluo-8 calcium fluorescence, potentiator mode; 0% = oxytocin EC15, 100% = EC100; 0.061% of 320,000 active; activation, % at 3 µM; P30559;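 active = activation above that plate's cutoff, the mean activation of tested compounds plus 3 SD, cut at about 6.6% in these data, passing the limit was not always enough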
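System: human OTR in CHO cells / Also added: sub-maximal oxytocin, roughly EC15 / Control set: EC15 oxytocin low, 75 nM oxytocin high / Schedule: 6 min compound pre-incubation at room temperature, 100 s kinetic read / Compound: single-point 3.0 µM / Replication: singlicate / Technique: Fluo-8 calcium dye fluorescence / Read-out basis: % activation of max/min ratio relative to oxytocin controls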
V1aR counter: V1a receptor agonism, counter-screen for OXTR agonists | 0.25% of 320,000 active | AID 2797 | CHO-V1R cells, Fluo-8 calcium fluorescence, agonist mode; 0% DMSO, 100% 3 nM vasopressin | activation, % at 3 µM;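 active = activation above the mean activation of all tested compounds plus 3 SD, per screening run, cut at about 20% in these data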;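 note: signal is peak over basal fluorescence ratio across a 100 second FLIPR read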
OXTR agonist cf: human OXTR agonism, confirmation; shares compounds with OXTR agonist; CHO-OTR cells, Fluo-8 calcium fluorescence, agonist; activation, % at 3 µM; 20% of 390 active;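 active = mean activation above about 20% derived from the earlier single-dose screen, limit read from the data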;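 note: peak over minimum fluorescence ratio per well during a 100 second FLIPR read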
V1R ag counter 3x: activates V1a receptor in oxytocin agonist counter-screen | activation, % at 3 µM | CHO-V1R cells, Fluo-8 calcium fluorescence | shares compounds with OXTR agonist | AID 434991 | 10% of 390 active;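 active = mean activation over triplicate exceeds the hit threshold set in the earlier primary screen, cut at about 20% in these data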;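 note: peak over basal fluorescence ratio within a 100 second read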
A number is an active result; i = inactive; nt = no result shown. A selection: hits, their analogues and other compounds. The true share with any hit is near 0.85%.

SMILES	TRPN1 ag	CRFR2-BP ag	TRPML3 agonist	OXTR agonist	OXTR potentiate	V1aR counter	OXTR agonist cf	V1R ag counter 3x
COc1cccc(NC(=O)Cn2nnc(C(=O)Nc3ccccc3)c2N)c1	i	i	i	i	i	i	nt	nt
CCn1c(Oc2ccccc2)nc2c1c(=O)n(C)c(=O)n2C	nt	i	nt	i	i	i	nt	nt
COc1ccc(NC(=O)c2nnn(CC(=O)Nc3ccccc3OC)c2N)c(OC)c1	nt	i	nt	i	i	i	nt	nt
COc1ccc(CN(C)c2ccc(S(=O)(=O)N3CCN(C)CC3)cc2[N+](=O)[O-])cc1OC	nt	i	nt	26	i	i	i	i
CCCCc1c(O)nc(SCC(=O)c2ccccc2)n(-c2ccccc2)c1=O	i	i	i	i	i	i	nt	nt
CCOC(=O)c1c(C)[nH]c(O)c1C=Nc1ccc(C(F)(F)F)cc1	i	i	i	i	i	i	nt	nt
COC(=O)C1=C(C)N(Cc2ccccc2)C(=NCc2ccc(OC)cc2)N[C@H]1c1cccc(F)c1	nt	i	nt	24	i	i	i	i
CCc1ccc(/C=C2\SC(=S)N(CCCC(=O)N3CCCC3)C2=O)cc1	nt	i	nt	nt	nt	nt	nt	nt
Cc1noc(C)c1NC(=O)Nc1ccc2c(c1)C(=O)N([C@H](C)CO)C[C@H](C)[C@@H](CN(C)C(=O)NC1CCCCC1)O2	nt	i	nt	i	i	i	nt	nt
CC1C/C(=C/c2ccco2)C(=O)/C(=C/c2ccco2)C1 (configuration not stated)	i	nt	i	24	i	i	i	i
COc1ccc(C2SCCN2C(=S)Nc2cccc(Cl)c2)cc1 (configuration not stated)	i	i	i	23	i	i	30	i
COC(=O)C1=C(C)N(Cc2ccccc2)C(=NCc2cccc(Cl)c2)N[C@H]1c1cccc(F)c1	nt	i	nt	22	i	i	i	i
O=c1c2cc(Cl)ccc2nc(-c2ccccc2)n1O	i	i	i	i	i	i	nt	nt
COc1ccccc1CCNCc1ccc(OC)c(OCc2ccccc2)c1	i	i	i	22	i	i	i	i
CCOc1ccc(/C=C/C2=Cc3c(sc(NC(=O)CSc4n[nH]c(N)n4)c3C#N)C(C)(C)C2)cc1	i	i	i	27	i	i	i	i
Cc1ccc(CNC(=O)Cn2nnc(C(=O)Nc3cccc(C)c3C)c2N)cc1	nt	i	nt	i	i	i	nt	nt
C1=C(CCNc2ncnc3c2[nH]c2ccccc23)CCCC1	21	i	i	21	i	i	i	i
N=c1n(CC(=O)c2ccc(Br)s2)c2ccccc2n1Cc1ccccc1	i	i	i	23	i	i	22	i
Cc1ccc(OCCNc2cc(N3CCN(CCO)CC3)ccc2[N+](=O)[O-])cc1C	i	i	i	23	i	i	i	i
CC(C)CC(=O)Nc1c2c(nn1-c1cccc(Cl)c1)CS(=O)C2 (configuration not stated)	nt	i	nt	i	i	i	nt	nt
COc1cc([N+](=O)[O-])c2nc(C(=O)O)ccc2c1	nt	i	nt	nt	nt	nt	nt	nt
Cn1c(=O)c(C(=O)NNC(=O)c2ccccc2F)c(O)c2ccccc21	nt	51	nt	20	i	i	i	i
CCc1ccc(OC(C)C(=O)Nc2ccc(S(=O)(=O)Nc3nccs3)cc2)cc1 (configuration not stated)	nt	i	nt	20	i	i	i	i
COc1ccc(CNc2ncnc3c2[nH]c2ccccc23)cc1	i	i	i	26	i	i	22	i
Cc1ccccc1-c1cc(C(=O)Nc2sc(C(=O)OC(C)C)c(C)c2C#N)c2ccccc2n1	i	i	i	21	i	i	i	i
SMILES	TRPN1 ag	CRFR2-BP ag	TRPML3 agonist	OXTR agonist	OXTR potentiate	V1aR counter	OXTR agonist cf	V1R ag counter 3x
CCCCCCCCCCCCCCCC[N+](C)(C)CC	nt	i	nt	21	i	i	21	i
Cn1c2ccccc2c2cc(/C=N/NC(=O)c3ccc(O)cc3O)ccc21	nt	i	nt	i	i	i	nt	nt
COc1cccc(CNCCc2c[nH]c3ccccc23)c1OCc1ccccc1	i	i	i	29	i	i	i	i
COc1ccc(CNc2ncnc3c2[nH]c2cc(OC)c(OC)cc23)cc1	i	i	i	i	i	i	nt	nt
CCOC(=O)C1CCN(S(=O)(=O)c2ccc(C)cc2)CC1	i	i	i	i	i	i	nt	nt
CCCCOc1ccc(C(=O)NCC(=O)N2CCN(C/C=C/c3ccccc3)CC2)cc1	nt	i	nt	nt	nt	nt	nt	nt
COCC(=O)Oc1c(S(=O)(=O)c2ccccc2)c(C)nn1C(C)(C)C	nt	i	nt	i	i	i	nt	nt
O=C(Nc1cccc([N+](=O)[O-])c1)c1cc2ccccc2cc1O	27	i	17	25	i	i	i	i
CCCc1nnc(NC(=O)Cn2c(=O)oc3ccccc32)s1	i	i	i	i	i	i	nt	nt
COc1cccc(/C=N/Nc2snc(SC)c2C#N)c1O	i	69	i	21	i	i	20	i
COc1ccc2ccc(OC)c(/C=N/NC(=O)c3cc4ccccc4o3)c2c1	nt	i	nt	nt	nt	nt	nt	nt
O=C(NC1CCCC1)C(c1cccs1)N(CC1CCCO1)C(=O)Cc1cccs1 (configuration not stated)	i	i	i	20	i	i	i	i
O=C(Nc1ncccn1)c1ccc(C(F)(F)F)cc1	i	i	i	i	i	i	nt	nt
O=C(O)c1cscc1-c1cccc2ccccc12	nt	i	nt	nt	nt	nt	nt	nt
COc1ccc(CCn2c(C(C)C)nc3c(c(=O)c4ccccc4n3C)c2=O)cc1	i	115	i	30	i	i	i	i
Cc1cccc(OCC(=O)Nc2ccncc2)c1C	nt	i	nt	20	i	i	i	i
Cc1cccc(OCCNc2cc(N3CCN(C)CC3)ccc2[N+](=O)[O-])c1	i	i	i	i	i	i	nt	nt
COC(=O)[C@@]1(Cc2ccccc2)[C@H]2C(=O)N(C)C(=O)[C@H]2[C@H]2CN=C(SCc3ccc(C)cc3)N21	nt	i	nt	nt	nt	nt	nt	nt
CCOc1ccccc1Nc1nnc(SCC(=O)N(C)C2CCS(=O)(=O)C2)s1 (configuration not stated)	nt	i	nt	i	i	i	nt	nt
Cc1cccc2sc(NC(=O)CCNS(=O)(=O)c3cccc4nonc34)nc12	i	i	i	20	i	i	i	i
CCOC(=O)c1cc(C)sc1NC(=O)CN1CCN(C(=O)c2ccco2)CC1	nt	i	nt	23	i	i	i	i
